Measured values of several laboratories.
Values after ≈ are worked out from the molar mass of the structure shown.
Organism: Candida albicans
Observed: microbial growth

Cc1c(C(N)=S)c(N)n(N)c(=O)c1C#N  inhibition zone (well diffusion; ATCC10231; 500 µg/mL): 19 mm
Cc1ccccc1NC(=O)C=Cc1ccc(O)c(O)c1  MIC (broth dilution; SC5314): 32 µg/mL (≈ 119 µM)
Cc1nn(-c2ccccc2)c2c1C(c1c[nH]c3ccccc13)N(C(=O)c1ccncc1)N2 (centres unmarked)  MIC (MTCC183): 32 µg/mL (≈ 76.1 µM)
N#Cc1c(-c2ccc(OCc3ccccc3)cc2)c(C(N)=O)c(N)n(N)c1=O  inhibition zone (well diffusion; ATCC10231; 500 µg/mL): 10 mm
Cc1nn(-c2ccccc2)c2c1C(c1ccc(O)cc1)N(C(=O)c1ccncc1)N2 (centres unmarked)  MIC (MTCC183): 64 µg/mL (≈ 161 µM)
CN(C)c1ccc(-c2c(C(N)=S)c(N)n(N)c(=O)c2C#N)cc1  inhibition zone (well diffusion; ATCC10231; 500 µg/mL): 17 mm
Cc1nn(-c2ccccc2)c2c1C(c1ccc(N(C)C)cc1)N(C(=O)c1ccncc1)N2 (centres unmarked)  MIC (MTCC183): 32 µg/mL (≈ 75.4 µM)
C[C@@H]1[C@H](O)[C@@H](C)/C=C/C=C/C=C/C=C/C=C/C=C/C=C/[C@H](O[C@@H]2O[C@H](C)[C@@H](O)[C@H](N)[C@@H]2O)C[C@@H]2O[C@](O)(C[C@@H](O)C[C@@H](O)[C@H](O)CC[C@@H](O)C[C@@H](O)CC(=O)O[C@H]1C)C[C@H](O)[C@H]2C(=O)O  MIC (broth dilution; ATCC60193; 24 h): 2 µg/mL (≈ 2.16 µM)
CC(C)NCC(COc1cccc2ccccc12)OC(=O)C=Cc1ccc(O)c(O)c1 (centres unmarked)  MIC (broth dilution; SC5314): 16 µg/mL (≈ 38 µM)
N#Cc1c(-c2ccc(OCc3ccccc3)cc2)c(C(N)=S)c(N)n(N)c1=O  inhibition zone (well diffusion; ATCC10231; 500 µg/mL): 10 mm
OC(Cn1cncn1)(Cn1cncn1)c1ccc(F)cc1F  MIC50 (broth dilution; SC5314; 48 h): 0.8 µM (≈ 0.245 µg/mL)
Nc1ccccc1OC(=O)C=Cc1ccc(O)c(O)c1  MIC (broth dilution; SC5314): 8 µg/mL (≈ 29.5 µM)
Cc1nn(-c2ccccc2)c2c1C(c1cncs1)N(C(=O)c1ccncc1)N2 (centres unmarked)  MIC (MTCC183): > 100 µg/mL
O=C(C=Cc1ccc(O)c(O)c1)OCCc1ccccc1  MIC (broth dilution; SC5314): 8 µg/mL (≈ 28.1 µM)
N#Cc1c(-c2ccc(Cl)cc2Cl)c(C(N)=O)c(N)n(N)c1=O  inhibition zone (well diffusion; ATCC10231; 500 µg/mL): 9 mm
Cc1nn(-c2ccccc2)c2c1C(c1ccc([N+](=O)[O-])cc1)N(C(=O)c1ccncc1)N2 (centres unmarked)  MIC (MTCC183): > 100 µg/mL
O=C(C=Cc1ccc(O)c(O)c1)Oc1ccccc1  MIC (broth dilution; SC5314): 32 µg/mL (≈ 125 µM)
